Data from PMC3529859 (Leukemia, 2012).

How the values were obtained:
Assay type in all cases: cell-based, human
[1] = test system: KIT D816V+ primary bone marrow mast cells; settings: 1 µM (1000 nM); 7 d; SCF 100 ng/ml; KIT D816V-positive patients n=5
Procedure, shortened: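 Bone marrow mononuclear cells from patients with systemic mastocytosis (WHO criteria, IRB-approved protocol, informed consent), with KIT D816V status determined by PCR/RFLP. Cells were incubated with test compound at 0, 100 or 1000 nM in 0.1% DMSO for 7 d with SCF (100 ng/ml), then mast cell viability was assessed.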

[2] = test system: SCF-enhanced degranulation of primary HuMCs; assay: SCF-enhanced degranulation of HuMCs; settings: Ag 0.1 ng/ml + SCF 10 ng/ml; up to 1000 nM
[3] = test system: FcεRI-mediated degranulation of primary HuMCs; assay: FcεRI-mediated degranulation of HuMCs; settings: Ag 1 ng/ml; inhibition observed only at 1000 nM

| SMILES | reduction in the viability of mast cells [1] [%] | effect on SCF-enhanced degranulation [2] | effect on FcεRI mediated mast cell degranulation [3] |
| --- | --- | --- | --- |
| CO[C@@H]1[C@H](N(C)C(=O)c2ccccc2)C[C@H]2O[C@]1(C)n1c3ccccc3c3c4c(c5c6ccccc6n2c5c31)C(=O)NC4 [PKC 412] | 88 |  |  |
| Cc1ccc(NC(=O)c2ccc(CN3CCN(C)CC3)cc2)cc1Nc1nccc(-c2cccnc2)n1 [imatinib] |  | inhibited SCF-enhanced degranulation at the highest concentration | minimal effects |
